GSTO1 inh – inhibitors of recombinant GSTO1, primary screen, counter-screen for RBBP9 inhibitor project, biochemical, fluorescence polarization. Glutathione S-transferase omega-1 (Homo sapiens), P78417. activity-based probe fluorescence polarization. inhibition, % at 5.96 µM. 300,000 compounds, 1.1% hits. AID 1974, 2009;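 active = inhibition above the campaign mean inhibition plus 3 SD, cut at about 35% in these data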;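 also: 0% = GSTO1-1 with DMSO and 100% = wells lacking GSTO1-1 enzyme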
SIAE primary – human SIAE inhibitors, primary screen, biochemical, fluorescence polarization, FP-Rh probe, 1536-well HTS. Sialate O-acetylesterase (Homo sapiens), Q9HAT2. SIAE FP-Rh probe binding. inhibition, % at 9.66 µM. 370,000 compounds, 0.69% hits. AID 1053197, 2014;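 active = inhibition above a cutoff: mean of compounds within the control limits plus 3 SD of those, cut at about 17% in these data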;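 also: 0% = plate median of compound wells and 100% = probe without SIAE protein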
PAD4 FP inh – human PAD4 inhibitors, primary screen, biochemical, fluorescence polarization, 1536-well format; recombinant PAD4, RCA probe fluorescence polarization; Protein-arginine deiminase type-4 (Homo sapiens), Q9UM07; 330,000 compounds, 0.41% hits; AID 485272, 2010; inhibition, % at 6.36 µM;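 active = percent inhibition above a cutoff equal to the mean of all tested compounds plus 3 SD, cut at about 15% in these data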;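 also: 0% = PAD4 with RCA probe and DMSO and 100% = probe without PAD4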
Target sequence (Q9UM07 whole entry, looked up): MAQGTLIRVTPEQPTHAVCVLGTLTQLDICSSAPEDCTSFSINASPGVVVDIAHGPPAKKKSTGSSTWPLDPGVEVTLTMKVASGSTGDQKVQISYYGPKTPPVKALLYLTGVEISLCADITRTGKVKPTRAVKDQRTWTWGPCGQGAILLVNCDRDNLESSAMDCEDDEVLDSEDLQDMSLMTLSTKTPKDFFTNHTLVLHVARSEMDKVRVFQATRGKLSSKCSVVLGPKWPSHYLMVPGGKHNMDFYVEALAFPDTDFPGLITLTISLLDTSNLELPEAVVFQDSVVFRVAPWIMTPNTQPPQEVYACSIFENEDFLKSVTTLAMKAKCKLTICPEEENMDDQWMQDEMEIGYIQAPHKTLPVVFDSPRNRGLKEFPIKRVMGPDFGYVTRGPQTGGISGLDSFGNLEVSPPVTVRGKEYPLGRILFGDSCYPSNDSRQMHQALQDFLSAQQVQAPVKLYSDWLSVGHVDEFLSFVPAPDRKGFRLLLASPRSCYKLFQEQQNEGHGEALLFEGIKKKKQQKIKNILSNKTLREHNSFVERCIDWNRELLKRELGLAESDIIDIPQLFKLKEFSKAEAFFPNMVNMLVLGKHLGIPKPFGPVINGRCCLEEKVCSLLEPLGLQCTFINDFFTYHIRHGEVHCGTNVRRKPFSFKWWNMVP
PRMT1 inh – PRMT1 methyltransferase inhibitors, primary screen, biochemical, fluorescence polarization; Protein arginine N-methyltransferase 1 (Homo sapiens), Q99873; recombinant PRMT1, activity-based probe fluorescence polarization; inhibition, % at 2.79 µM; 370,000 compounds, 1.3% hits;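 active = inhibition above about 21% made by adding two undisclosed values, limit read from the data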
RBBP9 inh – human RBBP9 inhibitors, primary screen, biochemical, fluorescence polarization, FP-Rh probe, HTS; AID 1515, 2009; Serine hydrolase RBBP9 (Homo sapiens), O75884; 220,000 compounds, 0.2% hits; recombinant RBBP9; inhibition, % at 7.94 µM;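 active = inhibition above the campaign mean of all tested compounds plus 3 SD, cut at about 14% in these data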;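 also: plate controls were DMSO wells with RBBP9 for no effect and wells lacking RBBP9 protein for full effect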
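Controls: DMSO-treated enzyme wells and wells lacking RBBP9 | Material: RBBP9 protein | Technique: Fluorescence polarization | Replication: Single well per compound, no replicates | Buffer or medium: Tris-NaCl-Pluronic buffer, pH 8.0 | Timing: 30 min compound preincubation, 45 min probe labeling, 25 °C | Read-out basis: Percent inhibition from mP, scaled between DMSO and no-protein wells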
SIAE inh conf – human SIAE inhibitors, retest, confirmation, biochemical, fluorescence polarization, FP-Rh probe, triplicate; shares compounds with SIAE primary; SIAE FP-Rh activity-based probe; inhibition, % at 9.66 µM; 2,300 compounds, 13% hits; AID 1117263, 2014;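 active = mean inhibition of the replicates above the hit cutoff set in the primary screen, cut at about 17% in these data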;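 also: 0% = SIAE with DMSO and probe and 100% = probe without SIAE; inhibitors lower polarization as more probe stays unbound to SIAE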
Numbers without * were called inactive; . = not tested or not shown. The list is not random: actives were taken first. Their share in the collection is about 2.7%.

SMILES	GSTO1 inh	SIAE primary	PAD4 FP inh	PRMT1 inh	RBBP9 inh	SIAE inh conf
CCCc1cc(=O)oc2cc(C)cc(OC(C)C(=O)NCC(O)c3ccccc3)c12 (stereo not drawn)	6.1	-2.7	-2.1	4.9	.	.
Cc1ccc(C(=O)N(CC(=O)Nc2sc(C)c(C)c2C(N)=O)C2CCCC2)cc1	1.4	3.3	-3.7	1.5	.	.
CCC(=O)N1N=C(c2ccc(Cl)cc2)CC1c1ccco1 (stereo not drawn)	2.4	1.5	5.6	-4.6	-10.5	.
CCCCC(=O)NC(c1ccc(N(CC)CC)cc1)c1ccc2cccnc2c1O (stereo not drawn)	-9.0	17.7*	-6.6	4.2	.	14.6
COc1cccc(Nc2c(F)c(OC)c(F)c(F)c2C(=O)O)c1	0.2	-8.0	0.5	-1.1	-10.6	.
CCN(CCCNc1cc2c(c(N)c1S(=O)(=O)O)C(=O)c1ccccc1C2=O)c1ccccc1	.	33.2*	.	22.6*	.	22.7*
O=C(O)CCCn1cc(NC(=O)c2cccc(F)c2)cn1	-1.3	19.7*	1.1	-3.9	8.8	1.1
O=[N+]([O-])c1cccc(CN2CCN(c3cccc4[nH]ccc34)CC2)c1	6.8	20.4*	0.1	-0.4	.	-2.4
COc1ccc(C)cc1-n1c(C)cc(C=O)c1C	3.5	-0.4	-0.8	2.4	7.1	.
CC(=O)N(Cc1cccc(Br)c1)c1ccc(N2CCOCC2)c(Cl)c1	7.7	11.6	-1.0	-1.3	.	.
Oc1c(N=Nc2nn[nH]n2)ccc2ccccc12	.	24.7*	.	34.7*	.	44.0*
CC(C)C(=O)NC(c1cccc([N+](=O)[O-])c1)c1ccc2cccnc2c1O (stereo not drawn)	6.5	22.5*	-0.1	-6.5	.	10.5
Nc1ncnc2c1ncn2[C@@H]1O[C@H](C(=O)N[C@@H](CO)Cc2ccccc2)[C@@H](O)[C@H]1O	.	25.5*	.	1.0	.	25.2*
O=C(Nc1ccccn1)C1CCN(C(=O)c2ccc(F)cc2)CC1	6.4	-3.5	1.2	1.7	.	.
C/C(=N\NC(=O)c1ccc([N+](=O)[O-])cc1)c1cc2ccccc2oc1=O	7.7	17.3*	-10.2	-1.4	-4.9	7.0
O=C(Nc1ccc(Nc2ccccc2)cc1)c1ccc(Cl)cc1[N+](=O)[O-]	1.1	21.0*	-5.6	7.5	.	5.4
C[C@]12CCC(=O)C=C1C=C[C@@H]1[C@@H]2CC[C@@]2(C)[C@H]1CC[C@@]21CCC(=O)O1	.	19.3*	.	-0.1	.	0.6
O=C(O)CCC(=O)Nc1nc(-c2ccccc2)cs1	8.5	19.2*	-5.1	1.4	-3.6	3.9
O=S(=O)([O-])CCC[n+]1ccc(Oc2ccccc2)cc1	.	4.8	.	-3.6	.	.
Cc1[nH]n(-c2ccccc2)c(=O)c1C(c1ccccc1C(=O)O)c1c(C)[nH]n(-c2ccccc2)c1=O	3.5	0.7	-3.5	-3.2	-5.4	.
CNc1snc(C)c1C(=O)OCC(=O)NCc1ccccc1OC	.	0.7	-1.9	0.5	.	.
CCOc1ccc(Nc2nc(N)c([N+](=O)[O-])c(NCc3ccccc3)n2)cc1	-0.5	20.2*	-1.9	-1.2	-2.4	31.6*
Cc1cc(S(=O)(=O)c2ccc([N+](=O)[O-])cn2)ccc1Br	7.8	23.7*	6.3	11.3	.	7.3
Nc1ncnc2c1ncn2[C@@H]1O[C@H](C(=O)NCCc2ccc(F)cc2)[C@@H](O)[C@H]1O	.	23.2*	.	0.3	.	22.1*
Cc1nnc2ccc(N3CCN(C(=O)c4ccccc4)CC3)nn12	-0.3	0.2	-3.8	-4.0	-1.6	.
SMILES	GSTO1 inh	SIAE primary	PAD4 FP inh	PRMT1 inh	RBBP9 inh	SIAE inh conf
CN(C)/C=N/C(=S)Nc1cc(Cl)cc(Cl)c1	2.5	17.3*	-3.4	0.4	-4.2	1.1
Cc1nc2scc(C)n2c(=O)c1S(=O)(=O)NCc1ccccc1Cl	4.8	-7.8	-4.6	2.1	.	.
O=C(N/N=C/c1cn(-c2ccccc2)nc1-c1ccccc1)c1ccco1	2.7	21.3*	1.6	0.0	1.0	3.5
C[C@@H]1CN(C(=O)OC(C)(C)C)CCN1c1ccc(N2CC[C@H](O)C2)c(C#N)c1	.	0.9	.	10.4	.	.
Cc1cc(=O)c(C(=O)O)nn1-c1ccccc1C(F)(F)F	5.3	-0.8	-0.8	2.5	.	.
COc1cc(-c2nc3ccccn3c2/N=C/c2cc(OC)c(OC)c(OC)c2)ccc1O	16.9	28.2*	-1.9	1.5	-6.6	16.0
COc1ccc(N2C(=O)CSC23C(=O)Nc2ccccc23)cc1OC (stereo not drawn)	-3.0	-1.1	6.7	0.1	0.1	.
CCOC(=O)Cc1csc(NC(=O)CN2CCCCC2)n1	-11.4	-4.4	-3.0	-3.5	.	.
CC(=O)NC(c1ccc2ccccc2c1)c1ccc2cccnc2c1O (stereo not drawn)	-11.2	27.3*	-3.4	-0.4	.	26.6*
COc1ccc(OCC(=O)Nc2cc(S(=O)(=O)N3CCCC3)ccc2OCC(F)(F)F)cc1	.	39.9*	.	1.8	.	-1.4
Cc1cc([N+](=O)[O-])cnc1N1CCOCC1	4.4	-0.6	0.6	-2.8	-0.5	.
CCc1c(-c2ccccc2Br)ncn1CCc1ccccc1OC	.	3.4	.	7.8	.	.
C(=C\c1ccccc1)/CN1CCN(Cc2ccc3c(c2)OCCO3)CC1	.	.	.	.	-0.5	.
CCOc1ccc2nc(NC(=O)Nc3cccs3)sc2c1	-4.6	33.6*	0.9	0.4	-1.7	9.3
O=C(N/N=C/c1c(O)n(Cc2ccccc2)c(=O)c2ccccc12)c1cccnc1	2.3	26.0*	-7.8	-3.2	-4.6	12.4
O=[N+]([O-])c1cccc(CN2CCN(c3ncccn3)CC2)c1	-6.4	-3.1	0.6	7.9	.	.
Cc1ccn2cc(-c3ccc(Br)cc3)nc2c1	9.1	17.2*	-1.7	-0.7	-5.1	-1.0
CCc1c(O)nc(SCC(=O)Nc2c(C)cccc2C)n(-c2ccc(F)cc2)c1=O	.	-3.1	.	13.7	.	.
CCOC(=O)C(NC(=O)CC)(N1CCc2ccccc2C1)C(F)(F)F (stereo not drawn)	6.9	20.3*	1.2	-2.1	3.0	3.2
Cc1ccc(CN(C)C(=O)c2ccc(S(=O)(=O)N3CCCCCC3)cc2)o1	.	17.3*	.	1.3	.	0.4
OCC1OC(O)CC(O)C1O (stereo not drawn)	.	-0.7	.	-4.5	.	.
COc1cc(/C=N/NC(=O)CCn2c3ccccc3c3ccccc32)ccc1O	-1.3	18.2*	-3.9	0.0	-12.2	11.8

Source: PubChem BioAssay
